Measurements: ChEMBL document CHEMBL1121731, “Synthesis and neuroleptic activity of benzamides. Cis-N-(1-benzyl-2-methylpyrrolidin-3-yl)-5-chloro-2-methoxy-4-(methylamino)benzamide and related compounds” (1981)

Experiments:
Format in all cases: functional
Rattus norvegicus [1] = test: Subcutaneous dose to inhibit apomorphine-induced stereotyped behavior in 50% of rats
How it was run: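 Test drugs given subcutaneously to rats; 30 min later apomorphine 1.25 mg/kg i.v. Inhibition scored positive unless both gnawing and licking were seen during 20 min after apomorphine. ED50 estimated by Litchfield–Wilcoxon or graphical method, 6–12 rats per dose.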

[2] = Ratio of ED50 for inhibition of catalepsy induction to stereotypy induction
Rattus norvegicus [3] = species on record: Rattus norvegicus; test: Effective dose to induce catalepsy in 50% of the rats
Rattus norvegicus [4] = species on record: Rattus norvegicus; test: The inhibitory effect on the continuous avoidance was expressed as the dose to increase the number of electroshocks by 60% of the rats
How it was run: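 Modified Sidman continuous avoidance schedule in rats; shock-shock interval 5 s, response-shock interval 25 s; only rats receiving fewer than 19 shocks/h used. Drugs given subcutaneously; effect expressed as dose raising electroshocks by 60 (1 shock/min) between 1 and 2 h post-dose.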

Rattus norvegicus [5] = species on record: Rattus norvegicus; test: Effective dose to induce catalepsy in 50% of the rats (95% confidence limits included in parentheses)
[6] = Rattus norvegicus, sc, read-out: ED50

SMILES: CCN(CCNC(=O)c1cc(Cl)c(N)cc1OC)Cc1cccc(Cl)c1
- ED50 (Rattus norvegicus [1]; [6]): 0.58 mg/kg

SMILES: COc1cc(N)c(Cl)cc1C(=O)NCCN(C)Cc1ccccc1C
- ED50 (Rattus norvegicus [1]; [6]): 2 mg/kg

SMILES: CCNS(=O)(=O)c1ccc(OC)c(C(=O)NCCN(C)Cc2ccccc2)c1
- ED50 (Rattus norvegicus [1]; [6]): > 30 mg/kg

SMILES: CCN(CCNC(=O)c1cc(Cl)c(N)cc1OC)Cc1ccc(Cl)cc1
- ED50 (Rattus norvegicus [1]; [6]): 0.24 mg/kg

SMILES: COc1cc(N2CCCC2)c(Cl)cc1C(=O)NC1CCN(Cc2ccccc2)C1 (configuration not stated)
- ED50 (Rattus norvegicus [1]; [6]): 0.6 mg/kg

SMILES: COc1cc(N)c(Cl)cc1C(=O)NCCN(C)CC1CCCCC1
- ED50 (Rattus norvegicus [1]; [6]): 3 mg/kg

SMILES: COc1cc(N)c(Cl)cc1C(=O)NCC1CCCN1Cc1ccccc1 (configuration not stated)
- ED50 (Rattus norvegicus [1]; [6]): 1.1 mg/kg

SMILES: CCN(CCNC(=O)c1cc(Cl)c(N)cc1OC)Cc1ccccc1
- ED50 (Rattus norvegicus [1]; [6]): 0.31 mg/kg

SMILES: CCN(CCNC(=O)c1cc(Cl)c(N)cc1OC)Cc1ccccc1OC
- ED50 (Rattus norvegicus [1]; [6]): 10 mg/kg

SMILES: CCN(CCNC(=O)c1cc(Cl)c(N)cc1OC)Cc1cccc(OC)c1
- ED50 (Rattus norvegicus [1]; [6]): 1 mg/kg

SMILES: CNc1cc(OC)c(C(=O)NC2CCN(Cc3ccccc3)C2C)cc1Cl (cis isomer)
- Ratio [2]: 66

SMILES: CCN(CCNC(=O)c1cc(Cl)c(N)cc1OC)Cc1ccccn1
- ED50 (Rattus norvegicus [1]; [6]): 30 mg/kg

SMILES: COc1cc(NC=O)c(Cl)cc1C(=O)NC1CCN(Cc2ccccc2)C1 (configuration not stated)
- ED50 (Rattus norvegicus [1]; [6]): 0.6 mg/kg

SMILES: CCCCN(CCNC(=O)c1cc(Cl)c(N)cc1OC)Cc1ccc(Cl)cc1
- ED50 (Rattus norvegicus [1]; [6]): 20 mg/kg

SMILES: CCC1c2ccccc2CN1CNC(=O)c1cc(Cl)c(N)cc1OC (configuration not stated)
- ED50 (Rattus norvegicus [1]; [6]): 1 mg/kg

SMILES: CCN1CCCC1CNC(=O)c1cc(Cl)c(N)cc1OC (configuration not stated)
- ED50 (Rattus norvegicus [1]; [6]): > 30 mg/kg

SMILES: COc1cc(NCc2ccccc2)c(Cl)cc1C(=O)NC1CCN(Cc2ccccc2)C1 (configuration not stated)
- ED50 (Rattus norvegicus [1]; [6]): > 30 mg/kg

SMILES: COc1cc(N)c(Cl)cc1C(=O)NC1CCN(Cc2ccccc2)C1 (configuration not stated)
- ED50 (Rattus norvegicus [1]; [6]): 0.17 mg/kg

SMILES: COc1cc(N)c(Cl)cc1C(=O)NCC1CCC(C)N1Cc1ccccc1 (configuration not stated)
- ED50 (Rattus norvegicus [1]; [6]): 0.67 mg/kg

SMILES: COc1ccc(S(C)(=O)=O)cc1C(=O)NCCN(C)Cc1ccccc1
- ED50 (Rattus norvegicus [1]; [6]): 3 mg/kg

SMILES: CNc1cc(OC)c(C(=O)NCC2CCC(C)N2Cc2ccccc2)cc1Cl.Cl (configuration not stated)
- ED50 (Rattus norvegicus [1]; [6]): 0.35 mg/kg
- ED50 (Rattus norvegicus [3]): 13.5 mg/kg
- ED50 (Rattus norvegicus [4]): 0.11 mg/kg
- Ratio [2]: 39

SMILES: CCN(CCNC(=O)c1cc(Cl)c(N)cc1OC)Cc1ccc(OC)cc1
- ED50 (Rattus norvegicus [1]; [6]): 0.2 mg/kg

SMILES: O=C(CCCN1CCC(O)(c2ccc(Cl)cc2)CC1)c1ccc(F)cc1 [HALOPERIDOL]
- ED50 (Rattus norvegicus [1]; [6]): 0.095 mg/kg
- ED50 (Rattus norvegicus [3]): 1 mg/kg
- ED50 (Rattus norvegicus [4]): 0.021 mg/kg
- Ratio [2]: 11

SMILES: COc1cc(N)c(Cl)cc1C(=O)NCCN(Cc1ccccc1)Cc1ccccc1
- ED50 (Rattus norvegicus [1]; [6]): > 30 mg/kg

SMILES: COc1cc(N)c(Cl)cc1C(=O)NCCN(Cc1ccc(Cl)cc1)C(C)C
- ED50 (Rattus norvegicus [1]; [6]): 3 mg/kg

SMILES: CCN(CCNC(=O)c1cc(Cl)c(N)cc1OC)Cc1ccco1
- ED50 (Rattus norvegicus [1]; [6]): 3 mg/kg

SMILES: COc1cc(N)c(Cl)cc1C(=O)NCCN(Cc1ccccc1)C(C)(C)C
- ED50 (Rattus norvegicus [1]; [6]): > 30 mg/kg

SMILES: CCN(CC)CCNC(=O)c1cc(Cl)c(N)cc1OC [METOCLOPRAMIDE]
- ED50 (Rattus norvegicus [1]; [6]): 3.1 mg/kg
- ED50 (Rattus norvegicus [3]): 26 mg/kg
- ED50 (Rattus norvegicus [4]): 2.6 mg/kg
- Ratio [2]: 8.4

SMILES: CNc1cc(OC)c(C(=O)NCCN(C)Cc2ccccc2)cc1Cl.Cl
- ED50 (Rattus norvegicus [1]; [6]): 0.21 mg/kg
- ED50 (Rattus norvegicus [3]): 16.5 mg/kg
- ED50 (Rattus norvegicus [4]): 0.041 mg/kg
- Ratio [2]: 79

SMILES: COc1ccc(S(N)(=O)=O)cc1C(=O)NCCN(C)Cc1ccccc1
- ED50 (Rattus norvegicus [1]; [6]): > 30 mg/kg

SMILES: CNc1cc(OC)c(C(=O)NC2CCN(Cc3ccccc3)C2C)cc1Cl (trans isomer) [NEMONAPRIDE]
- ED50 (Rattus norvegicus [1]): 0.057 mg/kg

SMILES: COc1cc(N)c(Cl)cc1C(=O)NCCN(C)C(C)c1ccccc1 (configuration not stated)
- ED50 (Rattus norvegicus [1]; [6]): 1 mg/kg

SMILES: COc1cc(N(C)C(=O)C(F)(F)F)c(Cl)cc1C(=O)NC1CCN(Cc2ccccc2)C1 (configuration not stated)
- ED50 (Rattus norvegicus [1]; [6]): 0.3 mg/kg

SMILES: CCN1C(CNC(=O)c2cc(Cl)c(NC)cc2OC)CCC1c1ccccc1 (configuration not stated)
- ED50 (Rattus norvegicus [1]; [6]): > 30 mg/kg

SMILES: CCN(CCNC(=O)c1cc(Cl)c(N)cc1OC)Cc1ccc(F)cc1
- ED50 (Rattus norvegicus [1]; [6]): 0.2 mg/kg

SMILES: CNc1cc(OC)c(C(=O)NC2CCN(Cc3ccccc3)C2C)cc1Cl (cis isomer) [NEMONAPRIDE]
- ED50 (Rattus norvegicus [1]): 0.0076 mg/kg
- ED50 (Rattus norvegicus [5]): 0.5 mg/kg
- ED50 (Rattus norvegicus [4]): 0.0034 mg/kg

SMILES: CCN(CCNC(=O)c1cc(Cl)c(N)cc1OC)Cc1ccc(Cl)cc1Cl
- ED50 (Rattus norvegicus [1]; [6]): 10 mg/kg

SMILES: COc1cc(NC(C)=O)c(Cl)cc1C(=O)NC1CCN(Cc2ccccc2)C1 (configuration not stated)
- ED50 (Rattus norvegicus [1]; [6]): 1.8 mg/kg

SMILES: COc1cc(C(=O)NCCN(C)Cc2ccccc2)cc(OC)c1OC
- ED50 (Rattus norvegicus [1]; [6]): > 30 mg/kg

SMILES: COc1cc(N(C)C)c(Cl)cc1C(=O)NC1CCN(C2CCCCC2)C1 (configuration not stated)
- ED50 (Rattus norvegicus [1]; [6]): 1 mg/kg

SMILES: CCCN(CCNC(=O)c1cc(Cl)c(N)cc1OC)Cc1ccc(Cl)cc1
- ED50 (Rattus norvegicus [1]; [6]): 3 mg/kg

SMILES: CCN1CCCC1CNC(=O)c1cc(S(=O)(=O)CC)ccc1OC (configuration not stated) [SULTOPRIDE]
- ED50 (Rattus norvegicus [1]; [6]): 18 mg/kg

SMILES: CCNc1cc(OC)c(C(=O)NC2CCN(Cc3ccccc3)C2)cc1Cl (configuration not stated)
- ED50 (Rattus norvegicus [1]; [6]): 0.1 mg/kg

SMILES: CCN1CCCC1CNC(=O)c1cc(S(N)(=O)=O)ccc1OC (configuration not stated) [SULPIRIDE]
- ED50 (Rattus norvegicus [1]; [6]): > 100 mg/kg

SMILES: CNc1cc(OC)c(C(=O)NC2CCN(Cc3ccccc3)C2)cc1Cl (configuration not stated)
- ED50 (Rattus norvegicus [1]; [6]): 0.016 mg/kg
- ED50 (Rattus norvegicus [3]): 1.6 mg/kg
- ED50 (Rattus norvegicus [4]): 0.008 mg/kg
- Ratio [2]: 100

SMILES: CN(CCNC(=O)c1ccc(F)cc1)Cc1ccccc1.Cl
- ED50 (Rattus norvegicus [1]; [6]): > 30 mg/kg

SMILES: COc1ccc(Cl)cc1C(=O)NCCN(C)Cc1ccccc1.Cl
- ED50 (Rattus norvegicus [1]; [6]): 3 mg/kg

SMILES: COc1cc(N(C)C)c(Cl)cc1C(=O)NCCN(C)Cc1ccccc1
- ED50 (Rattus norvegicus [1]; [6]): 0.54 mg/kg

SMILES: CCN(CCNC(=O)c1cc(Cl)c(N)cc1OC)Cc1ccccc1Cl
- ED50 (Rattus norvegicus [1]; [6]): 10 mg/kg

SMILES: COc1cc(N)c(Cl)cc1C(=O)NCCN(C)Cc1ccccc1C(F)(F)F
- ED50 (Rattus norvegicus [1]; [6]): 30 mg/kg

SMILES: CCN1CCC(NC(=O)c2cc(Cl)c(NC)cc2OC)C1 (configuration not stated)
- ED50 (Rattus norvegicus [1]; [6]): 10 mg/kg

SMILES: COc1cc(N)c(Cl)cc1C(=O)NC1CCN(C2CCCCC2)C1 (configuration not stated)
- ED50 (Rattus norvegicus [1]; [6]): 1.8 mg/kg

SMILES: CCCNc1cc(OC)c(C(=O)NC2CCN(Cc3ccccc3)C2)cc1Cl (configuration not stated)
- ED50 (Rattus norvegicus [1]; [6]): 17 mg/kg

SMILES: CNc1cc(OC)c(C(=O)NCC2CCCN2Cc2ccccc2)cc1Cl.Cl (configuration not stated)
- ED50 (Rattus norvegicus [1]; [6]): 0.94 mg/kg

SMILES: COc1cc(N(C)C)c(Cl)cc1C(=O)NCC1CCCN1C1CCCCC1.O=C(O)C(=O)O (configuration not stated)
- ED50 (Rattus norvegicus [1]; [6]): > 30 mg/kg

SMILES: COc1ccc(OC)c(C(=O)NCCN(C)Cc2ccccc2)c1.Cl
- ED50 (Rattus norvegicus [1]; [6]): 3 mg/kg

SMILES: COc1cc(N(C)C)c(Cl)cc1C(=O)NC1CCN(Cc2ccccc2)C1 (configuration not stated)
- ED50 (Rattus norvegicus [1]; [6]): 0.12 mg/kg

SMILES: CCNCCNC(=O)c1cc(Cl)c(N)cc1OC [MONODEETHYLATED-MCP]
- ED50 (Rattus norvegicus [1]; [6]): > 30 mg/kg

SMILES: COc1cc(N(C)C(C)=O)c(Cl)cc1C(=O)NC1CCN(Cc2ccccc2)C1 (configuration not stated)
- ED50 (Rattus norvegicus [1]; [6]): > 30 mg/kg

SMILES: COc1cc(N)c(Cl)cc1C(=O)NCCN(C)Cc1ccccc1
- ED50 (Rattus norvegicus [1]; [6]): 0.38 mg/kg
